Experimental data gathered from unrelated publications.
Compare with care: the assays were run in different laboratories.
Target: Serine/threonine-protein kinase TAO2 (TAOK2, Homo sapiens, UniProt Q9UL54)
Sequence (Q9UL54 1-1235, as in one of the studies): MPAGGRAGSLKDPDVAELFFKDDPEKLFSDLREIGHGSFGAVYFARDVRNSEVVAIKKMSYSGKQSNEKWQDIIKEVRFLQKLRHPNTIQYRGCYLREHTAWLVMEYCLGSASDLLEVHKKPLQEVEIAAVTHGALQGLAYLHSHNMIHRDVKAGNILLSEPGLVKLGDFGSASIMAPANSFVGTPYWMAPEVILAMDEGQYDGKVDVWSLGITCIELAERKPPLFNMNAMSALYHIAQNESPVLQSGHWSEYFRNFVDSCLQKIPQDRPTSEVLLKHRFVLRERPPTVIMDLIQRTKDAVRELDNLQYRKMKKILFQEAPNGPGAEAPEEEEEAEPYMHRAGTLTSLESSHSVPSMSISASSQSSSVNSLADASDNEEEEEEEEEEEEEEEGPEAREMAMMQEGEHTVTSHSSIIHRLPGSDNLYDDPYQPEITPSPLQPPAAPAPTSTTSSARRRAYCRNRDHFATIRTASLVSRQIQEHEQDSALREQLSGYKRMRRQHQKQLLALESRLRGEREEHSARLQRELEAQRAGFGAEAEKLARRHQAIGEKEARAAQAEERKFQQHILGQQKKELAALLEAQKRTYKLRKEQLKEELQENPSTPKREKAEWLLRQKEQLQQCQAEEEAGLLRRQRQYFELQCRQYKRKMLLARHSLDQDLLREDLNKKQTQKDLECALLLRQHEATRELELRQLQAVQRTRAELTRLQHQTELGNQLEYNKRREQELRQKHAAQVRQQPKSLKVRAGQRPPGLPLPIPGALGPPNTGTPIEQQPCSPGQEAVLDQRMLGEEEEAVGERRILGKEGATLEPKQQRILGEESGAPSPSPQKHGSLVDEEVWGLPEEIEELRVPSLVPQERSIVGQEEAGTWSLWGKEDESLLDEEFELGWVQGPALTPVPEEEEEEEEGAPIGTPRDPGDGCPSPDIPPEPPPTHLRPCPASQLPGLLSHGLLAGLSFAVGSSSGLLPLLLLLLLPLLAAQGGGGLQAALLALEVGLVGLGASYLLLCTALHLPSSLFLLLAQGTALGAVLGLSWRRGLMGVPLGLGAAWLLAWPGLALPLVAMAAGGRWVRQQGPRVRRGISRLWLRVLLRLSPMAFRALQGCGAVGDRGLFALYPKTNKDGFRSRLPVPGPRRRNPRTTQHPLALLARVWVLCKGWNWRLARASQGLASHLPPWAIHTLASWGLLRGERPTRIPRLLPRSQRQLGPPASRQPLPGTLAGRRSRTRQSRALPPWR

Compound | test | conditions | quantity | result
CCN(CC)CCNC(=O)c1c(C)[nH]c(/C=C2\C(=O)Nc3ccc(F)cc32)c1C | enzyme activity, inhibitor | 10 µM | inhibition | 29%
CSc1nc(C)c(-c2ccnc(Nc3ccc(N4CCOCC4)cc3)c2)[nH]1 | enzyme activity, inhibitor | 10 µM | inhibition | 2.1%
Cc1ccc(Nc2nccc(N(C)c3ccc4c(C)n(C)nc4c3)n2)cc1S(N)(=O)=O | enzyme activity, inhibitor | 10 µM | inhibition | 93%
CN1CC(Oc2cnc(C#N)cc2-c2ccn3nc(NC(=O)C4CC4)cc3c2)C1 | enzyme activity, inhibitor | 1 µM | inhibition | 0%
Cc1cc(NC(=O)c2cccc3cc(-c4cccc5[nH]nc(N)c45)ccc23)ccc1F | enzyme activity, inhibitor | 0.1 µM | activity vs control | 86%
COc1cccc(CNC(=O)c2nc3scc(COCc4ccc(C(=O)O)cc4)c3c(=O)[nH]2)c1 | cell-free assay, competition with immobilised ligand | 1 µM | remaining binding | 59.8%
CCCS(=O)(=O)Nc1ccc(F)c(C(=O)c2c[nH]c3ncc(-c4ccc(Cl)cc4)cc23)c1F | enzyme activity, inhibitor | 1 µM | inhibition | < 10%
O=C(NS(=O)(=O)c1ccc(NCC2CCOCC2)c([N+](=O)[O-])c1)c1ccc(N2CCN(Cc3ccc(C(F)(F)F)cc3-c3ccc(Cl)cc3)CC2)cc1Oc1cnc2[nH]ccc2c1 | cell-free assay, competition with immobilised ligand | 1 µM | remaining binding | 82%
Nc1ncnc2occ(-c3ccc(NC(=O)Nc4cc(C(F)(F)F)ccc4F)cc3)c12 | cell-free assay, inhibitor | 20 µM | remaining signal | 0%
O=C(Nc1ccc(Oc2ccc(F)cc2)cc1)N1CCc2ncccc2[C@H]1c1ccc(F)cc1 | cell-free assay, competition with immobilised ligand | 1 µM | remaining binding | 100%
O=[N+]([O-])c1cccc2[nH]c(CNc3nc(N4CCOCC4)nc4c3ncn4-c3ccsc3)nc12 | binding, competition with immobilised ligand | 10 µM | binding vs control | 84%
COc1cc(-c2cc(-c3ccc(N4CCNCC4)cc3)cnc2C)cc(OC)c1OC | enzyme activity, inhibitor | 0.1 µM | inhibition | 2%
CCCOc1ccc([C@H]2[C@H](C(=O)O)[C@@H](c3ccc4c(c3)OCO4)CN2CC(=O)Nc2c(CC)cccc2CC)cc1 | cell-free assay, competition with immobilised ligand | 1 µM | remaining binding | 74%
CC(C)(C)c1nc(-c2cccc(NS(=O)(=O)c3c(F)cccc3F)c2F)c(-c2ccnc(N)n2)s1 | enzyme activity, inhibitor, radiometric | 1 µM | remaining activity | 35%
CCCCNc1ncc2c(-c3ccc(F)cc3)nn(C[C@H]3CC[C@H](N)CC3)c2n1 | target engagement in cells, inhibitor, chemoproteomics | 20 mM | inhibition | 24.3%
CNC(=O)c1cc(Oc2ccc(NC(=O)Nc3ccc(Cl)c(C(F)(F)F)c3)cc2)ccn1 | enzyme activity, inhibitor | 0.3 µM | inhibition | 84%
CN1CCN(c2cnc3c(C4CCN(C(=O)c5ccc(OC(F)(F)F)cc5N)CC4)ncnc3c2)CC1 | cell-free assay, competition with immobilised ligand | 1 µM | remaining binding | 100%
